Assays:
[1] = Antitumor activity against mouse EAC cells allografted in Swiss albino mouse assessed as decrease in tumor weight at 0.2 mmol/kg, ip administered from day 1 to day 7 every 24 hrs; assay type: functional; details: Ehrlich
In short: (§1)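 EAC cells kept by intraperitoneal passage in Swiss albino mice (18-20 g, 10 weeks) every 10 days; 9-day-old cells in isotonic saline adjusted to 10×10^6 cells/mL, 0.1 mL per 10 g injected ip on day 0. Seven daily ip doses in PBS pH 7.2 (0.1 mL/10 g), days 1-7; vehicle control. Day 8 sacrifice after 6 h fast.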

Histone deacetylase 1 = Histone deacetylase 1 (Homo sapiens, UniProt Q13547); experiment: Inhibition of HDAC1 using Fluor de Lys as substrate by fluorescence analysis
[2] = Antitumor activity against mouse EAC cells allografted in Swiss albino mouse assessed as decrease in tumor cell at 0.2 mmol/kg, ip administered from day 1 to day 7 every 24 hrs; assay type: functional; details: Ehrlich; in short: as §1
HCT-116 = experiment: Growth inhibition of human HCT116 cells after 2 days by MTT assay; assay type: functional; details: HCT-116, 48 h; for CC50: read-out: LC50 (the source's name)
U-251 = experiment: Growth inhibition of human U251 cells after 2 days by MTT assay; assay type: functional; details: U-251, 48 h
[3] = molecular target: T1, NAD-dependent protein deacetylase sirtuin-1 (Homo sapiens, UniProt Q96EB6); experiment: Inhibition of SIRT1
T1 sequence (Q96EB6 whole entry): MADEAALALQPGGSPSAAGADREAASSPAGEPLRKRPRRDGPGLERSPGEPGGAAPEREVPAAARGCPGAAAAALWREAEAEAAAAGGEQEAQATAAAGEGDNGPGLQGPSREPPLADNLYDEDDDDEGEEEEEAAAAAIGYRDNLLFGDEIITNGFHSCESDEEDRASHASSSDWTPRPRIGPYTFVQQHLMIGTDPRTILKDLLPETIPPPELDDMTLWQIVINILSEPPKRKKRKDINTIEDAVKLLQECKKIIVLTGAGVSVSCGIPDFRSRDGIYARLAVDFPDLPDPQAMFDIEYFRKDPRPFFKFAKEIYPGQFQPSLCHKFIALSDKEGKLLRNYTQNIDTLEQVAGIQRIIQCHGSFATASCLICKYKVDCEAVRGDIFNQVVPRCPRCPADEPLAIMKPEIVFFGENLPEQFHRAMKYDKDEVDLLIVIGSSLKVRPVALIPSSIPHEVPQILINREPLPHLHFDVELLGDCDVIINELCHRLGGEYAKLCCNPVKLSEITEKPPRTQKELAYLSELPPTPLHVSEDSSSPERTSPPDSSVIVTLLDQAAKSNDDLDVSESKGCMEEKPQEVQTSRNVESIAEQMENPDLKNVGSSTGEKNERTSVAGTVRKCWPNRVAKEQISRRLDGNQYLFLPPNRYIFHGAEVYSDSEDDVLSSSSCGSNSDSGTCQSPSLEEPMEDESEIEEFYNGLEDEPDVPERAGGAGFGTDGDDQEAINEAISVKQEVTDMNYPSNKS

[4] = Antitumor activity against mouse EAC cells allografted in Swiss albino mouse assessed as decrease in tumor cell at 1 mg/kg, ip administered from day 1 to day 7 every 24 hrs; assay type: functional; details: Ehrlich, route intraperitoneal; in short: as §1
[5] = Antitumor activity against mouse EAC cells allografted in Swiss albino mouse assessed as decrease in tumor weight at 1 mg/kg, ip administered from day 1 to day 7 every 24 hrs; assay type: functional; details: Ehrlich, route intraperitoneal; in short: as §1

Chain of Histone deacetylase 1 (Q13547 whole entry): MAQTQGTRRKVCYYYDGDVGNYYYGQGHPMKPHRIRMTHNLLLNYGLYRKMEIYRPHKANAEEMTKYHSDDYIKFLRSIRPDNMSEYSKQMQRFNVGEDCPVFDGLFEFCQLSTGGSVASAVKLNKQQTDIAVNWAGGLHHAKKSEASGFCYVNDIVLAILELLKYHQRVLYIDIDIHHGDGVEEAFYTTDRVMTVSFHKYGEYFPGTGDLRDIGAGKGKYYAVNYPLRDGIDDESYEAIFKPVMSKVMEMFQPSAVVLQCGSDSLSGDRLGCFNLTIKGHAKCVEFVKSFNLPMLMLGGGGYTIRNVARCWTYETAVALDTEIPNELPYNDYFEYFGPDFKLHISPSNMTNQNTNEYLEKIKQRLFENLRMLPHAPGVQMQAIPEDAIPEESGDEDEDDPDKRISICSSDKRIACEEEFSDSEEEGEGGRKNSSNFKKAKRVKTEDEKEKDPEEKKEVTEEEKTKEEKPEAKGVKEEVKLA

Structure (SMILES)	inhibition in vivo at 200 µmol/kg [1] [%]	IC50 (Histone deacetylase 1) [µM]	inhibition in vivo at 200 µmol/kg [2] [%]	GI50 (HCT-116) [µM]	TGI (HCT-116) [µM]	CC50 (HCT-116) [µM]	GI50 (U-251) [µM]	LC50 (concentration killing 50% of cells) (U-251) [µM]	TGI (U-251) [µM]	IC50 [3] [µM]	inhibition in vivo at 1 mg/kg [4] [%]	inhibition in vivo at 1 mg/kg [5] [%]
Nc1ccccc1NC(=O)CCCNCC(=O)Nc1ccc(Br)cc1	73.8	1.7	68.7	7.7	55.5	> 100	10.4	> 100	80			
Nc1ccccc1NC(=O)CCCNCC(=O)Nc1ccccc1	25	9.2	19.1	70.4	> 100	> 100	> 100	> 100	> 100			
Nc1ccccc1NC(=O)CCCNCC(=O)Nc1ccccc1Cl	21.4	2.9	12.7	21.8	> 100	> 100	28.6	> 100	> 100			
Nc1ccccc1NC(=O)CCCNCC(=O)Nc1cccc(Cl)c1	32.1	1.8	22.5	11.6	75	> 100	19.5	> 100	> 100			
Nc1ccccc1NC(=O)CCCNCC(=O)Nc1ccc(Cl)cc1	72.7	1.4	75	5.5	45	> 100	11.4	> 100	75			
Nc1ccccc1NC(=O)CCCNCC(=O)Nc1ccccc1[N+](=O)[O-]	41.3	3.1	10.5	2.8	32	> 100	32	> 100	> 100			
Nc1ccccc1NC(=O)CCCNCC(=O)Nc1cccc([N+](=O)[O-])c1	40.6	2.3	36	0.9	22.5	> 100	15	> 100	93.5			
Nc1ccccc1NC(=O)CCCNCC(=O)Nc1ccc([N+](=O)[O-])cc1	78.5	0.9	76.5	0.6	8.5	> 100	9.4	> 100	66			
COc1ccc(NC(=O)CNCCCC(=O)Nc2ccccc2N)cc1	63.8	3.6	63.3	8.6	44	> 100	34	> 100	> 100			
Cc1ccc(NC(=O)CNCCCC(=O)Nc2ccccc2N)cc1	42.8	7.5	18.9	17.9	> 100	> 100	57	> 100	> 100			
Nc1ccccc1NC(=O)CCCNCC(=O)Nc1cc(Cl)ccc1Cl	50	8.9	50.9	31	78	> 100	44	> 100	> 100			
Nc1ccccc1NC(=O)c1ccc(NCC(=O)Nc2ccccc2)cc1	18.5	7.4	30.5	45.3	> 100	> 100	65	> 100	> 100			
Nc1ccccc1NC(=O)c1ccc(NCC(=O)Nc2ccc(Br)cc2)cc1	76.3	1.6	73.5	6.8	47.5	> 100	10.8	> 100	45			
Nc1ccccc1NC(=O)c1ccc(NCC(=O)Nc2ccccc2Cl)cc1	43.3	2.9	31.4	9.5	> 100	> 100	24.2	> 100	> 100			
Nc1ccccc1NC(=O)c1ccc(NCC(=O)Nc2cccc(Cl)c2)cc1	68.4	2.5	51.7	11.5	> 100	> 100	15.4	> 100	88			
Nc1ccccc1NC(=O)c1ccc(NCC(=O)Nc2ccc(Cl)cc2)cc1	79.4	1	73.3	4.2	62.5	> 100	9.4	> 100	62.5			
Nc1ccccc1NC(=O)c1ccc(NCC(=O)Nc2ccccc2[N+](=O)[O-])cc1	12.9	2	19.7	3.5	25	> 100	18	> 100	83			
Nc1ccccc1NC(=O)c1ccc(NCC(=O)Nc2cccc([N+](=O)[O-])c2)cc1	67.6	1.4	40.4	1.1	9	> 100	13.5	> 100	52			
Nc1ccccc1NC(=O)c1ccc(NCC(=O)Nc2ccc([N+](=O)[O-])cc2)cc1	83.3	0.7	77.5	0.6	6.5	> 100	8.2	> 100	42.5			
COc1ccc(NC(=O)CNc2ccc(C(=O)Nc3ccccc3N)cc2)cc1	66.6	3.1	62.3	7.5	38	> 100	25.5	> 100	> 100			
Cc1ccc(NC(=O)CNc2ccc(C(=O)Nc3ccccc3N)cc2)cc1	43.3	4.5	25.2	12.6	> 100	> 100	84	> 100	> 100			
Nc1ccccc1NC(=O)c1ccc(NCC(=O)Nc2cc(Cl)ccc2Cl)cc1	58.3	8.6	56.2	7.9	66	> 100	38.6	> 100	> 100			
Nc1ccccc1NC(=O)c1ccc(CNC(=O)OCc2cccnc2)cc1 [ENTINOSTAT]				0.6	> 100	> 100	6.5		40	> 100		
CO[C@@]12[C@H](COC(N)=O)C3=C(C(=O)C(C)=C(N)C3=O)N1C[C@@H]1N[C@@H]12 [MITOMYCIN]											100	100
